From ChEMBL document CHEMBL3352280, “Modulation of cAMP-specific PDE without emetogenic activity: new sulfide-like PDE7 inhibitors” (J Med Chem, 2014)
Active and inactive are the calls of the source. The calls are words filed in the database; no cut-off is given here.

Assays:
[1] = target: T1, High affinity 3',5'-cyclic-AMP phosphodiesterase 7A (Homo sapiens, UniProt Q13946); experiment: Inhibition of human recombinant PDE7A1 assessed as inhibition of hydrolysis of [3H]cAMP after 20 mins by scintillation proximity assay
How it was run: (§1)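 Scintillation proximity assay with human recombinant enzyme: PDE7A1 0.02 U, PDE3A 0.02 U, PDE7B 0.5 U, PDE8A 0.5 U. Enzyme incubated with 5 nCi [3H]cAMP and inhibitor in kit buffer for 20 min at 30 °C. SPA beads added and shaken 1 h at room temperature, settled 30 min, radioactivity counted.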

[2] = target: T1, High affinity 3',5'-cyclic-AMP phosphodiesterase 7A; experiment: Inhibition of human recombinant PDE7A1 assessed as inhibition of hydrolysis of [3H]cAMP at 10 uM after 20 mins by scintillation proximity assay; how it was run: as §1
[3] = target: T2, 3',5'-cyclic-AMP phosphodiesterase 4B (Homo sapiens, UniProt Q07343); experiment: Inhibition of human recombinant PDE4B2 assessed at 10 uM after 60 mins by IMAP fluorescence polarization assay
[4] = target: T3, 3',5'-cyclic-AMP phosphodiesterase 4D (Homo sapiens, UniProt Q08499); experiment: Inhibition of human recombinant PDE4D3 assessed at 10 uM after 60 mins by IMAP fluorescence polarization assay
[5] = target: cGMP-inhibited 3',5'-cyclic phosphodiesterase 3A (Homo sapiens) (UniProt Q14432); experiment: Inhibition of human recombinant PDE3A assessed as inhibition of hydrolysis of [3H]cAMP at 10 uM after 20 mins by scintillation proximity assay; how it was run: as §1
[6] = target: T4, 3',5'-cyclic-AMP phosphodiesterase 7B (Homo sapiens, UniProt Q9NP56); experiment: Inhibition of human recombinant PDE7B assessed as inhibition of hydrolysis of [3H]cAMP at 10 uM after 20 mins by scintillation proximity assay; how it was run: as §1
SH-SY5Y = experiment: Cytoprotective activity against 6-OHDA-induced death of human SH-SY5Y cells pretreated for 1 hr at 10 uM measured 16 hrs post 6-OHDA challenge by MTT assay; format: functional, cell-based
How it was run: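 Human neuroblastoma SH-SY5Y grown in F12/EMEM with 2 mM glutamine, 1% nonessential amino acids and 15% FBS at 37 °C, 5% CO2. Semiconfluent cells pretreated 1 h with compound, then 6-OHDA (35 μM) added for 16 h. Viability by MTT (0.5 mg/mL, 4 h), SDS/HCl solubilisation, absorbance 595 nm. Mean ± SD of three experiments.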

[7] = target: T4, 3',5'-cyclic-AMP phosphodiesterase 7B; experiment: Inhibition of human recombinant PDE7B assessed as inhibition of hydrolysis of [3H]cAMP after 20 mins by scintillation proximity assay; how it was run: as §1
Astrocyte = experiment: Inhibition of LPS-induced NO production in rat astrocytes treated for 1 hr at 10 uM before LPS challenge measured after 24 hrs by Griess assay; format: functional, cell-based
How it was run: (§2)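 After 2 days, cells were pretreated with compound (10 μM), then LPS (10 μg/mL) was added for 24 h. Nitrite in the supernatant was measured by Griess reagent (15 min, room temperature, absorbance 492/540 nm). Mean ± SD of three experiments.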

Microglia = experiment: Inhibition of LPS-induced NO production in rat microglia treated for 1 hr at 10 uM before LPS challenge measured after 24 hrs by Griess assay; format: functional; how it was run: as §2
[8] = target: T2, 3',5'-cyclic-AMP phosphodiesterase 4B; experiment: Inhibition of human recombinant PDE4B2 assessed after 60 mins by IMAP fluorescence polarization assay
[9] = target: T3, 3',5'-cyclic-AMP phosphodiesterase 4D; experiment: Inhibition of human recombinant PDE4D3 assessed after 60 mins by IMAP fluorescence polarization assay
Phosphodiesterase 7 = Phosphodiesterase 7 (Homo sapiens, UniProt Q13946+Q9NP56); experiment: Inhibition of PDE7 (unknown origin); format: protein assay
Mus musculus = experiment: Emetogenic potential in surrogate emesis CD1 mouse model assessed as effect on xyclacine/ketamine-induced loss of righting reflex at 0.1 to 10 mg/kg, sc; format: ADME, organism-based; set-up: dose 0.1-10 mg/kg, route subcutaneous; conditions: in vivo

T2 sequence (Q07343 whole entry): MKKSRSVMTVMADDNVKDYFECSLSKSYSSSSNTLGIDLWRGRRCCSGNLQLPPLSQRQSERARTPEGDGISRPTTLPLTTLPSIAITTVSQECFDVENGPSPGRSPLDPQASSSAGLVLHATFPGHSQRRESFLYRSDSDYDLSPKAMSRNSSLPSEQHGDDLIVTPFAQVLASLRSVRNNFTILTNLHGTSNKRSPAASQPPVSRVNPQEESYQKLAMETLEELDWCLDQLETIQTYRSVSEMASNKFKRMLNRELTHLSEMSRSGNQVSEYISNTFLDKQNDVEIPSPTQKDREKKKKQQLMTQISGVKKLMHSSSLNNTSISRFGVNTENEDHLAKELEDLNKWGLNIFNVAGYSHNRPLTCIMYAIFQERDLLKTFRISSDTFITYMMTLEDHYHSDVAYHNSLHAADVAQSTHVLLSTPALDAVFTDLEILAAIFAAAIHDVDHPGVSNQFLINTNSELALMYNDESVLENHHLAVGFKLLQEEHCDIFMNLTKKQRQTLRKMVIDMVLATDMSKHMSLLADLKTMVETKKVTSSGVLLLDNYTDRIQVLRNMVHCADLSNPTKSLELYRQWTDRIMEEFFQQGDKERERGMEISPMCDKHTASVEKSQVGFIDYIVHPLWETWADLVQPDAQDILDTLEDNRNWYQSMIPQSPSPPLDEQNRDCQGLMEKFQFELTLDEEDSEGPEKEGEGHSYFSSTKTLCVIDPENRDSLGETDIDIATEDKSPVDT
T3 sequence (Q08499 whole entry): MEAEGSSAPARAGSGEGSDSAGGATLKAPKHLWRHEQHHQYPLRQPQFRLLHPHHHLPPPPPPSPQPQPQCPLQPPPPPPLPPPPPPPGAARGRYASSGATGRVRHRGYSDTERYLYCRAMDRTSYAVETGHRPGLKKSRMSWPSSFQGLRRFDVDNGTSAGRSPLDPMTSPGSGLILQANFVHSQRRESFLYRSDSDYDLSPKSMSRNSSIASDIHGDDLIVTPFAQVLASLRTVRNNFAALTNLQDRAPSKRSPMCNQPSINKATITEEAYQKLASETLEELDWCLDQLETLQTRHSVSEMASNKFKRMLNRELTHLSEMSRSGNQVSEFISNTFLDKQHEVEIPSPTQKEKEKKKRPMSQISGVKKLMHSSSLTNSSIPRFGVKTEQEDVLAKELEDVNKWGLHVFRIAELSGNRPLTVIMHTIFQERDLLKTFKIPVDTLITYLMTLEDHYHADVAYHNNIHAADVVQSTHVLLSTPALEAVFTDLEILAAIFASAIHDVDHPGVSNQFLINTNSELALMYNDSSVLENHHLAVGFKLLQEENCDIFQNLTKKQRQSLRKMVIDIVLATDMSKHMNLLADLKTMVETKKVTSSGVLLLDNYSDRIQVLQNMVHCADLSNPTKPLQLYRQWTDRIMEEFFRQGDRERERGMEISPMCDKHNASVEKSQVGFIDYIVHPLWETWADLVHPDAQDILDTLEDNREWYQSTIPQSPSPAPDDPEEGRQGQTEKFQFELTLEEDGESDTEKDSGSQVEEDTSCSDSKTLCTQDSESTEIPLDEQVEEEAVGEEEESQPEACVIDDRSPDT
Chain of cGMP-inhibited 3',5'-cyclic phosphodiesterase 3A (Homo sapiens) (Q14432 whole entry): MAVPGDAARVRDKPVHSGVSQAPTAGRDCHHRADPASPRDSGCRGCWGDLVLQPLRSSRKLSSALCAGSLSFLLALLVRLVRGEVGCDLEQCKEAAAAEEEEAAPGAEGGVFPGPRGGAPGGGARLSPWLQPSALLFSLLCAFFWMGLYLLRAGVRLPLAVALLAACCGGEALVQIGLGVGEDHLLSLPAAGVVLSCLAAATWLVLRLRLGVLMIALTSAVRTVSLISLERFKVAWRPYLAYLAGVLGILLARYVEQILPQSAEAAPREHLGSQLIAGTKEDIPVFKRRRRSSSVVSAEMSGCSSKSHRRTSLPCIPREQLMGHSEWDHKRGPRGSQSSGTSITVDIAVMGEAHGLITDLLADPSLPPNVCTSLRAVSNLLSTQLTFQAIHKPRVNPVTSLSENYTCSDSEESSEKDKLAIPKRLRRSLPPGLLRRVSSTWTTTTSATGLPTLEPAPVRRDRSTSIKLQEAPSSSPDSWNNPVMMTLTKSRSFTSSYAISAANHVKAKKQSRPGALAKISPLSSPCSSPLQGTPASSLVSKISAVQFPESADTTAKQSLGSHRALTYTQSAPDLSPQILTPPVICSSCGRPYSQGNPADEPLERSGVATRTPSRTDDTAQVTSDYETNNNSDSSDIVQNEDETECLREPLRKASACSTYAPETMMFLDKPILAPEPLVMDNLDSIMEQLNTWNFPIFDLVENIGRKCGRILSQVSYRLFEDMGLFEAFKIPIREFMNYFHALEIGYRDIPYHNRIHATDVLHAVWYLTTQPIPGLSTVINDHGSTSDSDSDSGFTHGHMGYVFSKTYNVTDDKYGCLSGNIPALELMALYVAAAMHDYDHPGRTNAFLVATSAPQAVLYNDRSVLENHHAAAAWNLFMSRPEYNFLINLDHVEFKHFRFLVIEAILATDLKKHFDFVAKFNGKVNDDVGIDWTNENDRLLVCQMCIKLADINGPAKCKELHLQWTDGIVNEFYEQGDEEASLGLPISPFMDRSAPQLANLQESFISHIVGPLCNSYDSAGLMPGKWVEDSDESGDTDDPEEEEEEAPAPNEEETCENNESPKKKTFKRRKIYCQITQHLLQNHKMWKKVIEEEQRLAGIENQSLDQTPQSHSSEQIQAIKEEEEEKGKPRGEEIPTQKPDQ
T4 sequence (Q9NP56 whole entry): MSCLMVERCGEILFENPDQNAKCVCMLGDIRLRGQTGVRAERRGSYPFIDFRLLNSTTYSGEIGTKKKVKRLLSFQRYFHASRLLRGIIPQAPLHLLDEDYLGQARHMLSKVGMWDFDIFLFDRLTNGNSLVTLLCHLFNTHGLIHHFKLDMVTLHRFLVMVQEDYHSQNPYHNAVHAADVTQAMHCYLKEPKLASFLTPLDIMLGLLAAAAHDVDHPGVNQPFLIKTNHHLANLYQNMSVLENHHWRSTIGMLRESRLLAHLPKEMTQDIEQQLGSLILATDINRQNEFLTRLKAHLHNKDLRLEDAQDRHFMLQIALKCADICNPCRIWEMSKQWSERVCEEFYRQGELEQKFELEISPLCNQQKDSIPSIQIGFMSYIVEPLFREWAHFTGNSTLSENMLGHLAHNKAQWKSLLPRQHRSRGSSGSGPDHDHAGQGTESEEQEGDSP
T1 sequence (Q13946 whole entry): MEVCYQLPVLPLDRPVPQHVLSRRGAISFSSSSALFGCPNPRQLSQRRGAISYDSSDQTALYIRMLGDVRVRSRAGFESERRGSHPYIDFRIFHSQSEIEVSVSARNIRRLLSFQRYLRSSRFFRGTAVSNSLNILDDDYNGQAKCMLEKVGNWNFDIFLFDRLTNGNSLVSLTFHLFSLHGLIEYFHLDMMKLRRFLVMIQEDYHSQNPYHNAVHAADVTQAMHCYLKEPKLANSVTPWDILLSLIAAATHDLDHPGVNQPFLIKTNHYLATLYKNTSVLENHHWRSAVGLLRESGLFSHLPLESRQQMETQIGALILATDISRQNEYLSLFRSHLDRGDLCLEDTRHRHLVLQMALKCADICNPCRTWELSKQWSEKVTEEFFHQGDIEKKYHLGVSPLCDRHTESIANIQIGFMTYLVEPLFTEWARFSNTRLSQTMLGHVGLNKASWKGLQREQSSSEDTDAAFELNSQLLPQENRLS

| SMILES | IC50 [1] [µM] | inhibition [2] [%] | other results |
| --- | --- | --- | --- |
| O=[N+]([O-])c1ccc(Cl)cc1Sc1ccccn1 | 7.98 | 56 |  |
| CC(=O)Nc1ccccc1Sc1cc(Cl)ccc1[N+](=O)[O-] | 2.1 | 58 | inhibition [3]: 11%; inhibition [4]: 10%; inhibition [5]: 10% |
| Nc1ccc(Sc2cc(Cl)ccc2[N+](=O)[O-])cc1 | 2.2 | 71 |  |
| O=[N+]([O-])c1ccc(Cl)cc1Sc1ccccc1Br | 1.01 | 69 | inhibition [6]: 71%; Activity (SH-SY5Y): Active; inhibition [3]: 6%; inhibition [4]: 2%; IC50 [7]: 2.2 µM; inhibition (Astrocyte): Active; inhibition (Microglia): Active; inhibition [5]: 16% |
| CC(C)c1ccccc1Sc1ccc([N+](=O)[O-])cc1Cl |  | 17 |  |
| Nc1cccc(Sc2ccc([N+](=O)[O-])cc2Cl)c1 | 3.2 | 78 |  |
| O=[N+]([O-])c1cc(Cl)ccc1Sc1cccs1 | 1.6 | 81 |  |
| O=[N+]([O-])c1ccc(Cl)cc1Sc1ccncc1 | 1.88 | 80 |  |
| CC(=O)Nc1ccccc1Sc1sccc1[N+](=O)[O-] |  | 31 |  |
| Nc1ccccc1Sc1cc(Cl)ccc1[N+](=O)[O-] | 5.45 | 66 |  |
| Nc1ccc(Oc2ccc(Cl)cc2[N+](=O)[O-])cc1 | 3.3 | 70 |  |
| O=[N+]([O-])c1cc(Cl)ccc1Sc1ccccc1 | 1.5 | 87 | inhibition [6]: 74%; Activity (SH-SY5Y): Active; inhibition [3]: 28%; inhibition [4]: 13%; IC50 [7]: 1.5 µM; inhibition (Astrocyte): Active; inhibition (Microglia): Active; inhibition [5]: 46% |
| CC(=O)Nc1ccc(Oc2ccc(Cl)cc2[N+](=O)[O-])cc1 |  | 17 |  |
| COc1ccc(Sc2ccncc2)cc1 |  | 18 |  |
| Nc1ccc(Oc2ccc([N+](=O)[O-])cc2Cl)cc1 | 2.2 | 77 |  |
| Nc1ccc(Sc2ccc([N+](=O)[O-])cc2C(F)(F)F)cc1 | 9.27 | 63 |  |
| O=[N+]([O-])c1ccc(Sc2cccs2)c(Cl)c1 | 5.2 | 69 |  |
| c1ccc(-c2ccc(Sc3ccccn3)cc2)cc1 |  | 32 |  |
| CC(=O)Nc1ccc(Sc2ccc([N+](=O)[O-])cc2Cl)cc1 |  | 26 |  |
| Nc1ccc(Sc2ccc([N+](=O)[O-])cc2Cl)cc1 | 3.97 | 83 |  |
| O=[N+]([O-])c1ccc(Sc2ccccc2)c(Cl)c1 | 2.2 | 74 |  |
| Nc1cccc(Sc2ccncc2)c1 |  | 36 |  |

| SMILES | IC50 [1] [µM] | inhibition [2] [%] | other results |
| --- | --- | --- | --- |
| Cc1cnc(Sc2cccc(N)c2)c([N+](=O)[O-])c1 |  | 3 |  |
| CC(=O)Nc1ccc(Sc2ccc(Cl)cc2[N+](=O)[O-])cc1 |  | 7 |  |
| Nc1cccc(Sc2ccc(Cl)cc2[N+](=O)[O-])c1 | 5.69 | 68 |  |
| O=[N+]([O-])c1cc(Cl)c(Cl)cc1Sc1ccccc1Br | 2.88 | 49 |  |
| Nc1ccccc1Sc1ccc([N+](=O)[O-])cc1Cl | 8.77 | 60 |  |
| Nc1ccccc1Sc1ccc(F)cc1[N+](=O)[O-] |  | 38 |  |
| O=[N+]([O-])c1ccc(Sc2ccc(Br)cc2)c(Cl)c1 |  | 23 |  |
| CC(C)c1ccc(Sc2ccc(Cl)cc2[N+](=O)[O-])cc1 |  | 10 |  |
| O=[N+]([O-])c1cc(Cl)ccc1Sc1ccc(Br)cc1 |  | 11 |  |
| Nc1ccc(Sc2ccc(N)cc2Cl)cc1 | 6.5 | 46 |  |
| c1cnc(Sc2ccncc2)nc1 |  | 12 |  |
| Nc1ccc(Sc2ccc(Cl)cc2N)cc1 |  | 13 |  |
| O=[N+]([O-])c1ccc(SCc2ccccc2Br)c(Cl)c1 |  | 33 |  |
| Nc1ccccc1Sc1sccc1[N+](=O)[O-] | 4.27 |  |  |
| O=[N+]([O-])c1cc(Cl)ccc1SCc1ccccc1Br |  | 31 |  |
| O=[N+]([O-])c1ccc(Cl)cc1Sc1ccc(Br)cc1 |  | 36 |  |
| O=[N+]([O-])c1cc(Cl)ccc1Sc1ccncc1 | 0.72 | 91 | IC50 [8]: 4.4 µM; inhibition [6]: 76%; Activity (SH-SY5Y): Active; inhibition [3]: 77%; inhibition [4]: 74%; IC50 [7]: 13.9 µM; inhibition (Astrocyte): Active; inhibition (Microglia): Active; inhibition [5]: 33%; IC50 [9]: 3 µM |
| Nc1ccccc1Sc1cc(Cl)c(Cl)cc1[N+](=O)[O-] | 6.48 | 74 |  |
| Nc1ccccc1Sc1ccc([N+](=O)[O-])cc1C(F)(F)F |  | 42 |  |
| O=[N+]([O-])c1ccc(Sc2ccc(Cl)cc2[N+](=O)[O-])cc1 |  | 6 |  |
| CC(=O)NNc1ccccc1Sc1ccccc1Br |  | 27 |  |
| S=c1[nH]c2ccccc2c(=S)n1-c1ccccc1 |  |  | IC50 (Phosphodiesterase 7): 1.04 µM; Activity (Mus musculus): Non-toxic |

| SMILES | IC50 [1] [µM] | inhibition [2] [%] | other results |
| --- | --- | --- | --- |
| Br.OCC/N=c1/nc(-c2ccccc2)n(-c2ccccc2)s1 |  |  | IC50 (Phosphodiesterase 7): 1.11 µM; Activity (Mus musculus): Non-toxic |
| Cc1ccc([N+](=O)[O-])cc1S(=O)(=O)N(C)C |  | 99 | IC50 [8]: 1.8 µM; inhibition [5]: 0.43%; IC50 [9]: 1.28 µM |
| CC(C)c1ccc(Sc2ccc([N+](=O)[O-])cc2Cl)cc1 |  | 15 |  |
| O=[N+]([O-])c1ccsc1Sc1sccc1[N+](=O)[O-] |  | 31 |  |
| Nc1ccc(Sc2ccc([N+](=O)[O-])c(Cl)c2)cc1 | 1.47 | 79 | inhibition [6]: 42%; Activity (SH-SY5Y): Active; inhibition [3]: 2%; inhibition [4]: 3%; inhibition (Astrocyte): Active; inhibition (Microglia): Active; inhibition [5]: 22% |
| COc1ccc(Sc2cccnc2)cc1 |  | 17 |  |
| c1ccc(Sc2ccncc2)cc1 |  | 44 |  |
| O=c1c2ccccc2[nH]c(=S)n1-c1ccccc1 | 4.68 | 76 |  |
| O=[N+]([O-])c1ccc(Sc2ccccc2Br)c(Cl)c1 | 2.14 | 59 |  |
| Nc1ccc(Sc2ccc(F)cc2[N+](=O)[O-])cc1 | 6.18 | 64 |  |
| O=[N+]([O-])c1cc(Cl)ccc1Sc1ccccn1 | 3.6 | 69 |  |
| Nc1ccc(Cl)cc1Sc1ccccc1[N+](=O)[O-] | 7.3 |  |  |
| CC(=O)c1ccc(Sc2ccncc2)c([N+](=O)[O-])c1 | 3.8 | 56 |  |
| Cc1cnc(Sc2ccncc2)c([N+](=O)[O-])c1 |  | 27 |  |
| O=[N+]([O-])c1cc(Cl)ccc1Sc1ccccc1Br | 0.99 | 79 | inhibition [6]: 92%; Activity (SH-SY5Y): Active; inhibition [3]: 30%; inhibition [4]: 44%; IC50 [7]: 1.41 µM; inhibition (Astrocyte): Active; inhibition (Microglia): Active; inhibition [5]: 60% |
| O=[N+]([O-])c1ccc(Sc2ccc([N+](=O)[O-])cc2Cl)cc1 |  | 1 |  |
| CC(=O)Nc1ccc(Oc2ccc([N+](=O)[O-])cc2Cl)cc1 |  | 4 |  |
| COc1cc(COC(=O)c2ccc(-c3ccccc3)o2)cc(OC)c1OC |  |  | IC50 (Phosphodiesterase 7): 5.17 µM; Activity (Mus musculus): Non-toxic |
| Nc1ccccc1Sc1ccc(Cl)cc1[N+](=O)[O-] | 5.75 | 69 |  |
| Cc1cnc(Sc2ccc(-c3ccccc3)cc2)c([N+](=O)[O-])c1 |  | 2 |  |
